Experimental data: ChEMBL document CHEMBL4616723, “Discovery of Antibacterials That Inhibit Bacterial RNA Polymerase Interactions with Sigma Factors” (J Med Chem, 2020)
Values after ≈ are worked out from the molar mass of the structure shown. Active and inactive are the calls of the source. No cut-off for these calls is given here.

How the values were obtained:
[1] = tested on: Staphylococcus epidermidis; assay: Antibacterial activity against Staphylococcus epidermidis ATCC 12228 after 20 hrs by CLSI based-broth microdilution method; type: functional; conditions: ATCC 12228, 20 h
[2] = tested on: Streptococcus agalactiae; assay: Antibacterial activity against Streptococcus agalactiae ATCC 12386 after 20 hrs by CLSI based-broth microdilution method; type: functional; conditions: ATCC 12386, 20 h
[3] = tested on: Enterobacter cloacae; assay: Antibacterial activity against Enterobacter cloacae ATCC 13047 after 20 hrs by CLSI based-broth microdilution method; type: functional; conditions: subsp. cloacae ATCC 13047, 20 h
[4] = tested on: Enterococcus faecalis; assay: Antibacterial activity against Enterococcus faecalis ATCC 19433 after 20 hrs by CLSI based-broth microdilution method; type: functional; conditions: ATCC 19433, 20 h
[5] = tested on: Staphylococcus aureus; assay: Antibacterial activity against Staphylococcus aureus ATCC 25923 after 20 hrs by CLSI based-broth microdilution method; type: functional; conditions: ATCC 25923, 20 h
[6] = tested on: Escherichia coli; assay: Antibacterial activity against Escherichia coli ATCC 25922 after 20 hrs by CLSI based-broth microdilution method; type: functional; conditions: ATCC 25922, 20 h
[7] = tested on: Staphylococcus saprophyticus; assay: Antibacterial activity against Staphylococcus saprophyticus ATCC 15305 after 20 hrs by CLSI based-broth microdilution method; type: functional; conditions: subsp. saprophyticus ATCC 15305, 20 h
[8] = tested on: Streptococcus pyogenes; assay: Antibacterial activity against Streptococcus pyogenes ATCC 19615 after 20 hrs by CLSI based-broth microdilution method; type: functional; conditions: ATCC 19615, 20 h
[9] = tested on: Klebsiella pneumoniae; assay: Antibacterial activity against Klebsiella pneumoniae ATCC 700603 after 20 hrs by CLSI based-broth microdilution method; type: functional; conditions: ATCC 700603, 20 h
[10] = tested on: Staphylococcus aureus; assay: Antibacterial activity against Staphylococcus aureus ATCC 29213 after 20 hrs by CLSI based-broth microdilution method; type: functional; conditions: ATCC 29213, 20 h
[11] = Inhibition of N-terminal SmBiT-fused Bacillus subtilis RNAP subunit beta' CH region expressed in Escherichia coli BL21(DE3)pLysS interaction with C- terminal LgBiT-fused Bacillus subtilis RNA polymerase sigma factor SigA expressed in Escherichia coli BL21(DE3)pLysS preincubated for 10 mins followed by RNA polymerase sigma factor SigA addition and measured after 10 mins by nano-glo luciferase assay
Method in brief: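 Split-luciferase complementation in PBS: N-SmBiT-CH (2.5 μM stock) mixed with compound at desired concentrations, 10 min at 37 °C. C-LgBiT-σA (2.5 μM stock) then added, another 10 min at 37 °C. Equal volume of Nano-Glo substrate added and luminescence read. No-drug control included. Run in triplicate with technical repeats.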

[12] = tested on: Pseudomonas aeruginosa; assay: Antibacterial activity against Pseudomonas aeruginosa ATCC 27853 after 20 hrs by CLSI based-broth microdilution method; type: functional; conditions: ATCC 27853, 20 h
[13] = tested on: Acinetobacter baumannii; assay: Antibacterial activity against Acinetobacter baumannii ATCC 19606 after 20 hrs by CLSI based-broth microdilution method; type: functional; conditions: ATCC 19606 = CIP 70.34 = JCM 6841, 20 h
[14] = tested on: Streptococcus pneumoniae; assay: Antibacterial activity against Streptococcus pneumoniae ATCC 49619 after 20 hrs by CLSI based-broth microdilution method; type: functional; conditions: ATCC 49619, 20 h
[15] = tested on: Streptococcus pneumoniae; assay: Antibacterial activity against Streptococcus pneumoniae ATCC 49619 assessed as reduction in pneumolysin release at 0.25 to 0.5 times MIC incubated for 16 to 20 hrs by Western blot analysis; type: functional, organism-based
Method in brief: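 Overnight static culture in brain–heart infusion broth, with or without serially diluted compound; rifampicin and ceftriaxone controls at twofold dilutions from 2 to 0.002 μg/mL; untreated control. […] Western blot probed with rabbit polyclonal anti-pneumolysin (1:1000) and HRP anti-rabbit secondary, ECL chemiluminescence; band intensity normalized to untreated control.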

[16] = tested on: HepG2; assay: Cytotoxicity against human HepG2 cells after 48 to 72 hrs by MTT assay; type: cell-based
[17] = tested on: A549; assay: Cytotoxicity against human A549 cells after 48 to 72 hrs by MTT assay; type: cell-based
[18] = Therapeutic index, ratio of CC50 for human HepG2 cells to MIC for Streptococcus pneumoniae ATCC 49619; type: toxicity; conditions: read-out: TI
[19] = Therapeutic index, ratio of CC50 for human A549 cells to MIC for Streptococcus pneumoniae ATCC 49619; type: toxicity; conditions: read-out: TI
[20] = tested on: Streptococcus pneumoniae; assay: Antibacterial activity against Streptococcus pneumoniae ATCC 49619 after 16 to 20 hrs by CLSI based-broth microdilution method; type: functional
[21] = Apparent permeability across apical to basolateral membrane in human Caco2 cells at 10 ug/ml by LC-MS/MS analysis; type: ADME, cell-based; conditions: Caco-2
Method in brief: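 Caco-2 monolayers grown 21–28 days on Transwell polycarbonate membranes, TEER ≥165 Ω cm2; preincubated 20 min at 37 °C in transport buffer; apical-to-basolateral transport only, pH 7.4 on both sides; receiver sampled over time under sink conditions; concentrations measured by LC–MS/MS.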

[22] = Haemolytic activity in human erythrocytes at 0.1 to 10 ug/ml relative to control; type: ADME, cell-based, Erythrocyte; conditions: read-out: Activity
Method in brief: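 Human erythrocytes washed in 150 mM NaCl, resuspended in PBS pH 7.4 (2% blood); compound at final 0.1, 1 and 10 μg/mL (0.5% DMSO) for 45 min at 37 °C, n = 6; spun at 500g, 4 °C; supernatant absorbance read at 540 nm; 1% Triton X-100 as positive and PBS as negative control; % lysis calculated.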

**Q.** For O=C(O)c1cccc(NCc2ccc(Sc3ccc(Cl)c(Cl)c3)c([N+](=O)[O-])c2)c1, which MIC [1] is on record?
**A.** 8 µg/mL (≈ 17.8 µM)

**Q.** What about the MIC [2] of the same molecule?
**A.** 8 µg/mL (≈ 17.8 µM)

**Q.** And the MIC [3]?
**A.** > 256 µg/mL

**Q.** What about the MIC [4] of the same molecule?
**A.** 8 µg/mL (≈ 17.8 µM)

**Q.** What about the MIC [5] of the same molecule?
**A.** 8 µg/mL (≈ 17.8 µM)

**Q.** And the MIC [6]?
**A.** > 256 µg/mL

**Q.** And the MIC [7]?
**A.** 8 µg/mL (≈ 17.8 µM)

**Q.** And the MIC [8]?
**A.** 8 µg/mL (≈ 17.8 µM)

**Q.** And the MIC [9]?
**A.** > 256 µg/mL

**Q.** What about the MIC [10] of the same molecule?
**A.** 8 µg/mL (≈ 17.8 µM)

**Q.** What about the IC50 [11] of the same molecule?
**A.** 42.9 µM

**Q.** What about the MIC [12] of the same molecule?
**A.** > 256 µg/mL

**Q.** And the MIC [13]?
**A.** > 256 µg/mL

**Q.** Which results are given for CO[C@H]1/C=C/O[C@@]2(C)Oc3c(C)c(O)c4c(O)c(c(/C=N/N5CCN(C)CC5)c(O)c4c3C2=O)NC(=O)/C(C)=C\C=C\[C@H](C)[C@H](O)[C@@H](C)[C@@H](O)[C@@H](C)[C@H](OC(C)=O)[C@@H]1C [RIFAMPIN]?
**A.** MIC [1]: 0.03 µg/mL (≈ 0.0365 µM); MIC [2]: 0.03 µg/mL (≈ 0.0365 µM); MIC [4]: 4 µg/mL (≈ 4.86 µM); MIC [5]: 0.01 µg/mL (≈ 0.0122 µM); MIC [14]: 0.0625 µg/mL (≈ 0.0759 µM); Activity [15]: Active; MIC [7]: 0.03 µg/mL (≈ 0.0365 µM); MIC [8]: 0.03 µg/mL (≈ 0.0365 µM); MIC [10]: 0.03 µg/mL (≈ 0.0365 µM)

**Q.** For CO/N=C(\C(=O)N[C@@H]1C(=O)N2C(C(=O)O)=C(CSc3nc(=O)c(O)nn3C)CS[C@H]12)c1csc(N)n1, which Activity [15] is on record?
**A.** inactive

**Q.** With O=C(O)c1ccccc1C(=O)c1ccc(Sc2ccc(Cl)c(Cl)c2)cc1 as the molecule, how does the MIC [3] read?
**A.** > 256 µg/mL

**Q.** What about the MIC [14] of the same molecule?
**A.** 16 µg/mL (≈ 39.7 µM)

**Q.** And the MIC [6]?
**A.** > 256 µg/mL

**Q.** What about the MIC [9] of the same molecule?
**A.** > 256 µg/mL

**Q.** What about the IC50 [11] of the same molecule?
**A.** 67 µM

**Q.** And the MIC [12]?
**A.** > 256 µg/mL

**Q.** What about the MIC [13] of the same molecule?
**A.** > 256 µg/mL

**Q.** What does the source list for O=C(O)c1ccc(Br)c(NCc2ccc(Sc3ccc(Cl)c(Cl)c3)c([N+](=O)[O-])c2)c1?
**A.** CC50 [16]: 92.6 µM; CC50 [17]: 67.7 µM; MIC [3]: > 256 µg/mL; selectivity ratio [18]: 24; MIC [14]: 4 µg/mL (≈ 7.57 µM); selectivity ratio [19]: 18; MIC [6]: > 256 µg/mL; MIC [9]: > 256 µg/mL; MIC [12]: > 256 µg/mL; MIC [13]: > 256 µg/mL

**Q.** Which MIC [3] does the source give for Nc1ccc(Sc2ccc(C(=O)c3ccccc3C(=O)O)cc2[N+](=O)[O-])cc1 here?
**A.** > 256 µg/mL

**Q.** What about the MIC [20] of the same molecule?
**A.** 128 µg/mL (≈ 325 µM)

**Q.** What about the MIC [6] of the same molecule?
**A.** > 256 µg/mL

**Q.** And the MIC [9]?
**A.** > 256 µg/mL

**Q.** What about the MIC [12] of the same molecule?
**A.** > 256 µg/mL

**Q.** And the MIC [13]?
**A.** > 256 µg/mL

**Q.** With O=C(O)c1ccccc1NCc1ccc(Sc2ccc(Cl)c(Cl)c2)c([N+](=O)[O-])c1 as the molecule, how does the CC50 [16] read?
**A.** 170 µM

**Q.** What about the MIC [1] of the same molecule?
**A.** 4 µg/mL (≈ 8.9 µM)

**Q.** What about the CC50 [17] of the same molecule?
**A.** 252 µM

**Q.** And the Papp A→B at 10 ug/ml [21]?
**A.** 36.2 ×10⁻⁶ cm/s

**Q.** And the MIC [2]?
**A.** 4 µg/mL (≈ 8.9 µM)

**Q.** And the MIC [3]?
**A.** > 256 µg/mL

**Q.** And the MIC [4]?
**A.** 8 µg/mL (≈ 17.8 µM)

**Q.** What about the MIC [5] of the same molecule?
**A.** 8 µg/mL (≈ 17.8 µM)

**Q.** What about the selectivity ratio [18] of the same molecule?
**A.** 38

**Q.** And the selectivity ratio [19]?
**A.** 57

**Q.** And the MIC [6]?
**A.** > 256 µg/mL

**Q.** What about the MIC [7] of the same molecule?
**A.** 4 µg/mL (≈ 8.9 µM)

**Q.** What about the MIC [8] of the same molecule?
**A.** 4 µg/mL (≈ 8.9 µM)

**Q.** What about the MIC [9] of the same molecule?
**A.** > 256 µg/mL

**Q.** What about the hemolysis [22] of the same molecule?
**A.** < 10%

**Q.** And the MIC [10]?
**A.** 4 µg/mL (≈ 8.9 µM)

**Q.** What about the IC50 [11] of the same molecule?
**A.** 11.6 µM

**Q.** What about the MIC [12] of the same molecule?
**A.** > 256 µg/mL

**Q.** What about the MIC [13] of the same molecule?
**A.** > 256 µg/mL

**Q.** Which MIC [3] does the source give for Nc1cccc(Sc2ccc(C(=O)c3ccccc3C(=O)O)cc2[N+](=O)[O-])c1 here?
**A.** > 256 µg/mL

**Q.** What about the MIC [20] of the same molecule?
**A.** 64 µg/mL (≈ 162 µM)

**Q.** And the MIC [6]?
**A.** > 256 µg/mL

**Q.** And the MIC [9]?
**A.** > 256 µg/mL

**Q.** And the MIC [12]?
**A.** > 256 µg/mL

**Q.** And the MIC [13]?
**A.** > 256 µg/mL
